Measured values as given in publication PMC7316630 (Nature immunology, 2020).
Where a name gives a salt, the structure may show the parent alone. Peptide text beside a SMILES is read from it. * marks the point of attachment. Cbz = O=C(OCc1ccccc1)*; CH2F = FC*

Legend:
[1] = target: T1, human GSDMD (Homo sapiens, UniProt P57764); type: biochemical; settings: for Inhibition of GSDMD and caspase-11-mediated liposome leakage (in words): GSDMD 0.3 μM plus caspase-11 0.15 μM, LDC7559 at up to 50 μM
T1 sequence (P57764 1-484): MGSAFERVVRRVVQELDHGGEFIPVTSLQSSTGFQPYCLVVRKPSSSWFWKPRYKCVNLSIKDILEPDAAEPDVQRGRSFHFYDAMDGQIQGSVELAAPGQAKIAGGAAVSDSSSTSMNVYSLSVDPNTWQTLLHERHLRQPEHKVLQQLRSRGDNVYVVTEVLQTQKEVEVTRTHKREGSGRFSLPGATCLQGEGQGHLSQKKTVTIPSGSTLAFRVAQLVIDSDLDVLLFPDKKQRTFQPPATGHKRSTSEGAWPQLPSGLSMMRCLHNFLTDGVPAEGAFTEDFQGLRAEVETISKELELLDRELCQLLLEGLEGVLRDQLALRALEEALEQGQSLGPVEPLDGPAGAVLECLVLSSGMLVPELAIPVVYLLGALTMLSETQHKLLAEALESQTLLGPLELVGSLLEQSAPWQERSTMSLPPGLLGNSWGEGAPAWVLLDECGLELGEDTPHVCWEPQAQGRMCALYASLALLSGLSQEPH

[2] = system: LPS-primed THP-1 cells; test: ASC speck formation, immunofluorescence; type: cell-based, human; settings: 30 μM, 1 hr before nigericin; 20 min after nigericin
How it was run: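 THP-1 cells were differentiated with 50 nM PMA for 36 hrs, primed with LPS (1 μg/ml) for 4 hrs, and pretreated with test compound, vehicle or z-VAD-fmk, then given nigericin (20 μM). Cells on coverslips were fixed in 4% paraformaldehyde for 15 min, permeabilized in 0.1% Triton X-100 for 5 min and blocked in 5% BSA for 1 hr. ASC was then immunostained.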

[3] = system: LPS-primed THP-1 cells; test: GSDMD membrane staining and pyroptotic bubbles, confocal microscopy; type: cell-based, human; settings: 30 μM; 30 min after nigericin
How it was run: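 PMA-differentiated THP-1 cells were primed with LPS (1 μg/ml, 4 hrs), pretreated for 1 hr and given nigericin. They were fixed (4% PFA), permeabilized (0.1% Triton X-100), blocked (5% BSA) and stained with an in-house mouse monoclonal anti-GSDMD antibody. Confocal images were scored for cells with membrane GSDMD staining and pyroptotic bubbles across 40 high-power fields per sample, in 5 independent experiments. Two-tailed Student's t-test was used.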

[4] = system: LPS-primed THP-1 cells; test: Immunoblot of caspase-1, GSDMD, pro-IL-1β cleavage and IL-1β release; type: cell-based, human; settings: 30 μM, 1 hr before nigericin
[5] = system: LPS-primed iBMDMs; test: Immunoblot of caspase-1, GSDMD, pro-IL-1β cleavage and IL-1β release; type: cell-based, mouse; settings: 1 hr before nigericin; lysates 1 hr later
How it was run: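 Mouse iBMDMs were pretreated for 1 hr with test compound, Bay 11-7082, necrosulfonamide or z-VAD-fmk, then given nigericin. Whole cell lysates and culture supernatants were harvested 1 hr after nigericin and immunoblotted with the indicated antibodies. Data come from three independent experiments.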

[6] = system: HT-29 cells; test: Necroptosis induced by TNF, SMAC mimetic and z-VAD-fmk, CellTiter-Glo; type: cell-based; settings: disulfiram 10 and 50 μM, NSA 2 μM, Nec 10 μM; 1 hr pretreatment; 24 hrs
How it was run: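 HT-29 cells were pretreated for 1 hr. Necroptosis was then induced with TNF (20 ng/ml), SMAC mimetic (100 nM) and z-VAD-fmk (20 μM). Viability was read 24 hrs later as ATP by CellTiter-Glo luminescence.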

[7] = system: Mouse iBMDMs; test: AIM2 inflammasome cell death, poly; type: cell-based; settings: 5–40 μM, 1 hr pretreatment, 4 hrs
[8] = system: iBMDM; test: LPS transfection-induced IL-1β secretion, ELISA; type: cell-based, mouse; settings: 2.5 h; potency comparable to z-VAD-fmk
[9] = system: LPS-primed THP-1; test: LPS + nigericin cell death with or without Cu; type: cell-based, human; settings: with versus without Cu(II)
[10] = target: T2, pre-cleaved mouse GSDMA3 (Mus musculus, UniProt Q5Y4Y6); test: Liposome leakage by pre-cleaved GSDMA3; type: biochemical; settings: pre-cleaved mouse GSDMA3 0.3 μM
T2 sequence (Q5Y4Y6 with tags, fused parts or gaps limits assumed): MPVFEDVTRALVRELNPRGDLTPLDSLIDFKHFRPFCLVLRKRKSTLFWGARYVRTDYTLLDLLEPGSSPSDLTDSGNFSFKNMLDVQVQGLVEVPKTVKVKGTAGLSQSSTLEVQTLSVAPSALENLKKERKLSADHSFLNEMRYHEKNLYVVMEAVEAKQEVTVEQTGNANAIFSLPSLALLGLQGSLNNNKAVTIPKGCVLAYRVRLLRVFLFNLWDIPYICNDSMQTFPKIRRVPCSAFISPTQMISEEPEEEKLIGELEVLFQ

[11] = system: C57BL/6J mice; test: LPS-induced sepsis, survival; type: in vivo, mouse; settings: LPS 25 mg/kg; 50 mg/kg i.p. 4 hrs before and daily after LPS
[12] = system: THP-1; test: Nigericin-induced IL-1β secretion, ELISA; type: cell-based, human; settings: potency comparable to z-VAD-fmk

Compound: CN(C)C/C=C/C(=O)Nc1cc2c(Nc3ccc(F)c(Cl)c3)ncnc2cc1O[C@H]1CCOC1 [afatinib]
- Inhibition of GSDMD and caspase-11-mediated liposome leakage (in words) [1]: hardly any activity

Compound: C=CC(=O)N1CCC[C@@H](n2nc(-c3ccc(Oc4ccccc4)cc3)c3c(N)ncnc32)C1 [ibrutinib]
- Inhibition of GSDMD and caspase-11-mediated liposome leakage (in words) [1]: hardly any activity

Compound: COC(=O)C[C@H](NC(=O)[C@H](C)NC(=O)[C@@H](NC(=O)OCc1ccccc1)C(C)C)C(=O)CF [z-VAD-fmk] (Cbz-Val-Ala-Asp(OMe)-CH2F)
- ASC speck formation [2]: not inhibited
- GSDMD membrane staining and appearance of pyroptotic bubbles [3]: completely blocked
- Proteolytic processing of caspase-1, GSDMD and pro-IL-1β ([4]; lysates 1 hr later): inhibited the processing of all 3 proteins

Compound: Cc1ccc(S(=O)(=O)/C=C/C#N)cc1 [Bay 11–7082]
- Proteolytic processing of caspase-1, GSDMD and pro-IL-1β [5]: inhibited
- Inhibition of GSDMD and caspase-11-mediated liposome leakage (in words) [1]: moderately inhibited

Compound: COc1nccnc1NS(=O)(=O)c1ccc(NC(=O)/C=C/c2ccc([N+](=O)[O-])s2)cc1 [NSA, necrosulfonamide]
- Proteolytic processing of caspase-1, GSDMD and pro-IL-1β [5]: inhibited
- Effect on necroptosis (cell viability) [6]: blocked
- Inhibition of GSDMD and caspase-11-mediated liposome leakage (in words) [1]: moderately inhibited

Compound: CCN(CC)C(=S)SSC(=S)N(CC)CC [C-23, tetraethylthiuram disulfide]
- Effect on AIM2 inflammasome-triggered cell death [7]: impaired cell death in a dose-dependent manner
- LPS transfection-induced IL-1β secretion [8]: inhibited
- ASC speck formation [2]: only modestly inhibited
- Effect on necroptosis (cell viability) [6]: no effect
- Incubation time at which inhibition of liposome leakage was seen ([1]; preincubation with GSDMD 2–90 min, 0–5.6 μM): ≤ 2 min
- Decrease of IC50 for inhibiting pyroptosis with Cu(II) [9]: 24 fold
- Inhibition of pore formation of pre-cleaved GSDMA3 [10]: did not inhibit
- Survival of Casp1–/– mice [11]: protected
- Nigericin-induced IL-1β secretion [12]: inhibited
- IL-1β in culture supernatant ([4]; immunoblot): no IL-1β was detected

Compound: COC(=O)/C=C/C(=O)OC [DMF, dimethyl fumarate]
- Inhibition of GSDMD and caspase-11-mediated liposome leakage (in words) [1]: hardly any activity

Compound: CN1C(=O)C(Cc2c[nH]c3ccccc23)NC1=S (centres unmarked) [necrostatin-1]
- Effect on necroptosis (cell viability) [6]: blocked

Compound: COc1ccccc1-c1cc2n(n1)Cc1ccc(NC(C)=O)cc1OC2 [LDC7559]
- Inhibition of GSDMD and caspase-11-mediated liposome leakage (in words) [1]: no activity
